Results published in ChEMBL document CHEMBL1134544, “Novel selective PDE4 inhibitors. 1. Synthesis, structure-activity relationships, and molecular modeling of 4-(3,4-dimethoxyphenyl)-2H-phthalazin-1-ones and analogues” (J Med Chem, 2001).

Tests used:
Phosphodiesterase 4 = Phosphodiesterase 4 (Homo sapiens, UniProt P27815+Q08499+Q07343+Q08493); assay: Inhibition of PDE4 in the cytosol of human neutrophils; assay type: protein assay
Procedure, shortened: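 Cytosol of human polymorphonuclear leukocytes from leukocyte concentrates, with motapizone 1 µM to suppress platelet PDE3. [3H]cAMP hydrolysis (0.5 µM cAMP, Tris-HCl pH 7.4, 5 mM MgCl2), 5 min preincubation plus 15 min at 37 °C. Snake venom nucleotidase step, ion-exchange separation, scintillation counting.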

Phosphodiesterase 3 = Phosphodiesterase 3 (Homo sapiens, UniProt Q14432+Q13370); assay: Inhibition of PDE3 in homogenates of human blood platelets
Procedure, shortened: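 PDE3 from human blood platelet homogenates. Radiometric assay: 50 mM Tris-HCl pH 7.4, 5 mM MgCl2, 0.5 µM cAMP plus [3H]cAMP; 5 min preincubation then 15 min at 37 °C; HCl stop, Crotalus atrox 5'-nucleotidase, QAE Sephadex separation, blank-corrected counts. Inhibitors at 0.5% DMSO final; IC50 by nonlinear regression; two independent determinations in triplicate.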

| SMILES | Log IC50 (Phosphodiesterase 4) | Log IC50 (Phosphodiesterase 3) |
| --- | --- | --- |
| COc1ccc(C2=NN(c3ccccc3)C(=O)[C@@H]3CC=CC[C@@H]23)cc1OC | -6.1 |  |
| COc1ccc(C2=NN(c3ccccc3)C(=O)[C@@H]3CCCC[C@@H]23)cc1OC | -5.1 |  |
| COc1ccc(-c2nn(-c3ccccc3)c(=O)c3ccccc23)cc1OC | -5.8 |  |
| COc1ccc(C2=NN(Cc3ccccc3)C(=O)CC2)cc1OC | -7.1 | -5.3 |
| COc1ccc(C2=NN(Cc3ccccc3)C(=O)[C@@H]3CCCC[C@H]23)cc1OC | -8.1 |  |
| COc1ccc(-c2nn(Cc3ccccc3)c(=O)c3c2CCCC3)cc1OC | -5.8 |  |
| COc1ccc(C2=NNC(=O)[C@@H]3CCCC[C@@H]23)cc1OC | -5.3 |  |
| COc1ccc(C2=NN(c3ccccc3)C(=O)[C@@H]3CC=CC[C@H]23)cc1OC | -7.9 |  |
| COc1ccc(C2=NN(c3ccccc3)C(=O)C(C)C2C)cc1OC (stereo not given) | -7.3 | < -5 |
| COc1ccc(-c2nn(-c3ccccc3)c(=O)c3c2CCCC3)cc1OC | -5.3 |  |
| COc1ccc(C2=NN(Cc3ccccc3)C(=O)[C@@H]3CC=CC[C@H]23)cc1OC | -8.4 |  |
| COc1ccc(-c2nnc(O)c3c2CCCC3)cc1OC | -5.2 |  |
| COc1ccc(C2=NN(c3ccccc3)C(=O)C(C)C2)cc1OC (stereo not given) | -6.9 | < -5 |
| COc1ccc(C2=NN(c3ccccc3)C(=O)CC2C)cc1OC (stereo not given) | -6.8 | < -5 |
| COc1ccc(-c2nnc(O)c3ccccc23)cc1OC | -5.8 |  |
| COc1ccc(-c2nn(Cc3ccccc3)c(=O)c3ccccc23)cc1OC | -6.5 |  |
| COc1ccc(C2=NNC(=O)CC2)cc1OC | -5.9 | -5.6 |
| COc1ccc(C2=NN(c3ccccc3)C(=O)[C@@H]3CCCC[C@H]23)cc1OC | -7.6 |  |
| COc1ccc(C2=NN(c3ccccc3)C(=O)CC2)cc1OC | -6.4 | < -5 |
| COc1ccc(C2=NNC(=O)CC2C)cc1OC (stereo not given) | -6.5 | -6.6 |
| COc1ccc(C2=NNC(=O)[C@@H]3CC=CC[C@H]23)cc1OC (relative stereo) | -7 |  |
| COc1ccc(C2=NNC(=O)[C@@H]3CCCC[C@H]23)cc1OC (relative stereo) | -6.4 |  |
| COc1ccc(C2=NNC(=O)C(C)C2C)cc1OC (stereo in doubt; 3d) | -6.7 | < -5 |
| COc1ccc(C2=NNC(=O)C(C)C2C)cc1OC (stereo in doubt; 3e) | -6.2 | -5.4 |
| O=c1c2cccnc2c(-c2cccc([N+](=O)[O-])c2)nn1Cc1ccncc1 [PYRIDOPYRIDAZINONE] | -8.3 |  |
| COc1cc(-c2ccc(=O)[nH]n2)ccc1OC(F)F [ZARDAVERINE] |  | -6.2 |
